Among the data in ChEMBL document CHEMBL1143594, “Selective estrogen receptor modulators in the ruthenocene series. Synthesis and biological behavior” (J Med Chem, 2005) are logP and relative binding affinity (RBA) values, retold here.

Data set [1] can be described thus: Octanol-water partition coefficient (logP) of the compound measured by RP-HPLC. In kind it is physicochemical. In short, it runs like this:
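Reverse-phase HPLC capacity factors measured in an organic phase of 85%-60% methanol containing 0.25% octanol, against an aqueous phase of 0.15% n-decylamine in 0.02 M MOPS pH 7.4 made with octanol-saturated water. Extrapolated to 100% aqueous to give kNw. log Po/w = 0.13418 + 0.98452 log kNw.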

The target in data set [2] is Estrogen receptor beta (Homo sapiens) (UniProt Q92731). Briefly: Relative binding affinity for Estrogen receptor beta.
Estrogen receptor beta (Homo sapiens), sequence (Q92731 whole entry): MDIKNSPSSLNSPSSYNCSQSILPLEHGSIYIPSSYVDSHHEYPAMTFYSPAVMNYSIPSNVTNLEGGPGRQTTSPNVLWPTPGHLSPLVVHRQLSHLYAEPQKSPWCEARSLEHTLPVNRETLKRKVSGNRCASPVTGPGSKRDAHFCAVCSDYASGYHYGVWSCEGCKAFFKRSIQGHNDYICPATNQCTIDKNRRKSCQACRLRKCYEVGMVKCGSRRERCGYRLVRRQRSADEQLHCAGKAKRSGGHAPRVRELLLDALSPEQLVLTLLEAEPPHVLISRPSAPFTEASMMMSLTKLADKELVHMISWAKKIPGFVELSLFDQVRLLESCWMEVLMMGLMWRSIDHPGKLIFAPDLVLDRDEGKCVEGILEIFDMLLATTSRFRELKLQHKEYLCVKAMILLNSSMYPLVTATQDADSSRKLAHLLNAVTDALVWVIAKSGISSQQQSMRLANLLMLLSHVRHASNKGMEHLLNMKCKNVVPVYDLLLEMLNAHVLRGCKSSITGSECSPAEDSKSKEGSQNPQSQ

For the molecule `CC/C(=C(/c1ccc(O)cc1)c1ccc(OCCN(C)C)cc1)c1ccccc1` [listing 1 of 3 here], the logP in data set [1] amounted to 3.4.
In the case of `CC/C(=C(/c1ccc(O)cc1)c1ccc(OCCN(C)C)cc1)c1ccccc1` [listing 2 of 3 here], the logP in data set [1] amounted to 3.2.
On to `C[C@]12CC[C@@H]3c4ccc(O)cc4CC[C@H]3[C@@H]1CC[C@@H]2O` [ESTRADIOL], for which the relative binding affinity (RBA) in data set [2] was 100. In addition, the logP in data set [1] turned out to be 3.5.
The molecule `CC/C(=C(/c1ccc(O)cc1)c1ccc(OCCN(C)C)cc1)c1ccccc1` [listing 3 of 3 here] registered a relative binding affinity (RBA) in data set [2] of 18.5.

For orientation: logP means the decadic logarithm of the partition coefficient of the neutral form, usually between octanol and water. A lower logP goes with a more hydrophilic compound.
